Legend:
aldosterone and cortisol = conditions: cited from earlier work
[1] = test system: blood pressure, ACTH-stimulated cortisol; conditions: primary hypertension, all doses tested; cited from earlier work
[2] = cited from earlier work
urine aldosterone = experiment: 24-hour urine aldosterone excretion after multiple dosing; format: in vivo, human; conditions: spironolactone 25 mg/d
In short: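 Once-daily oral dosing for 8 days in healthy adults (0.1–100 mg; solution in degassed Sprite; double-dummy with an MR antagonist capsule). Urine pooled over 24 h from pre-dose Day 3 to pre-dose Day 4, and from pre-dose Day 7 to pre-dose Day 8, and assayed for aldosterone. Data ln-transformed and fitted with a mixed model (fixed treatment and period, random subject). Ratios of LS geometric means with 90% CIs.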

plasma aldosterone = experiment: Basal plasma aldosterone concentration; format: in vivo, human; conditions: multiple dose, model estimate (CV%)
[3] = test system: plasma aldosterone, corticosterone, 11-deoxycorticosterone; experiment: IV ACTH challenge Day 8: plasma aldosterone and precursors; format: in vivo, human
In short: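 After 8 days of oral once-daily dosing in healthy adults, an IV ACTH challenge was given 1 h post-dose on Day 8. Plasma aldosterone, corticosterone and 11-deoxycorticosterone were drawn at −15 min (baseline) and at 30 and 60 min post-challenge. Read-out was change from pre-challenge, averaged over 30 and 60 min. Stimulated aldosterone was fitted with a hyperbolic Imax model against dose and plasma drug level.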

[4] = test system: plasma cortisol and 11-deoxycortisol (CYP11B1); experiment: IV ACTH challenge Day 8: plasma cortisol and 11-deoxycortisol; format: in vivo, human; conditions: spironolactone 25 mg/d
In short: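 IV ACTH challenge 1 h after the Day 8 oral dose, following daily dosing at 0.1–100 mg in healthy adults (crossover with placebo and an MR antagonist). Plasma cortisol and 11-deoxycortisol were drawn at −15, 30 and 60 min. Read-out was mean change from pre-challenge, with cortisol expressed as the average post-challenge concentration over the 1-h period.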

serum K+ [5] = experiment: Basal serum potassium after multiple dosing; format: in vivo, human; conditions: model estimate (CV%)
serum K+ [6] = experiment: Oral K+ challenge Day 7: serum K+ and K+ renal clearance; format: in vivo, human
In short: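 On Day 7 of once-daily oral dosing, healthy adults received an oral 40 mEq K+ load 3 h post-dose. Dietary K+ that day was cut by 40 mEq to hold daily intake at 125 mEq. Serum K+ was followed for 5 h post-challenge, and Cavg was taken over 5 h. Renal clearance = urinary excretion / serum AUC. Post-challenge K+ was fitted with a hyperbolic Emax model (additive above placebo).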

urinary K+ excretion = experiment: 24-hour urinary K+ excretion Days 3 and 7; format: in vivo, human; conditions: spironolactone 25 mg/d
[7] = Safety and tolerability in healthy subjects; format: in vivo, human; conditions: multiple administration, ASEB
In short: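 Two studies in healthy adults confined to the unit: a single ascending oral dose (0.1–300 mg) and once-daily dosing for 8 days (0.1–100 mg) with placebo and an MR antagonist in double-dummy crossover. Safety covered vital signs, ECG, and hepatic and renal laboratory tests. Blood pressure was taken repeatedly over Days 3 and 7. Average MAP = area under the MAP–time curve to 24 h divided by 24 h.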

N#Cc1ccc([C@H]2CCc3cncn32)c(F)c1 [LCI699]
plasma and 24-h urinary aldosterone (aldosterone and cortisol; Na+-depleted healthy volunteers, dose-dependent): decreased both plasma and 24-h urinary aldosterone | ACTH-stimulated aldosterone elevation (aldosterone and cortisol; all three doses (0.5, 1 and 3 mg)): inhibited ACTH-stimulated aldosterone elevation | ACTH-stimulated cortisol production (aldosterone and cortisol; higher dose of 3 mg): significantly inhibited ACTH-stimulated cortisol production | ACTH-stimulated cortisol production [1]: significantly inhibited ACTH-stimulated cortisol production

C[C@]12CCC(=O)C=C1CC[C@@H]1[C@@H]2[C@@H](O)C[C@]2(C=O)[C@@H](C(=O)CO)CC[C@@H]12 [aldosterone]
disappearance half-life of radiolabeled aldosterone [2]: 35 min

CC(=O)S[C@@H]1CC2=CC(=O)CC[C@]2(C)[C@H]2CC[C@@]3(C)[C@@H](CC[C@@]34CCC(=O)O4)[C@H]12 [Spironolactone]
effect on urine aldosterone excretion (urine aldosterone): elevated urine aldosterone excretion | Spironolactone (50 mg) effect on PAC (plasma aldosterone): 49 (19%) pg/ml | effect on PAC following the ACTH challenge ([3]; spironolactone 25 mg/d, Day 8): no effect on PAC | Spironolactone (50 mg) effect on PAC ([3]; stimulated, post-ACTH, model estimate (CV%)): 18 (89%) pg/ml | plasma cortisol after ACTH challenge compared to placebo [4]: No differences | Spironolactone (50 mg) effect on K+ (serum K+ [5]): 0.02 (232%) mM | average serum K+ over 5 h post oral K+ challenge (Cavg, mean±SD) (serum K+ [6]; spironolactone 25 mg/d, Day 7): 4.5 ± 0.2 mmol/L | Spironolactone (50 mg) effect on K+ (serum K+ [6]; stimulated, post-K+ challenge, model estimate (CV%)): 0.09 (68%) mM | 24-hour urinary K+ excretion (mean±SD) (urinary K+ excretion; Day 3, placebo 99±19): 97 ± 20 mmol | 24-hour urinary K+ excretion (mean±SD) (urinary K+ excretion; Day 7, placebo 110±23): 117 ± 17 mmol | effects on mean arterial pressure (MAP) [7]: no clear effects

— paper PMC5843917 (Journal of the Renin-Angiotensin-Aldosterone System: JRAAS, 2017)
